Assays:
Assay type in all cases: functional
[1] = test system: CCRF-CEM; experiment: Growth inhibition of human CCRF-CEM cells after 48 hrs by sulforhodamine B assay
In short: (§1)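 NCI 60-line panel, five concentrations (0.01–100 µM) from DMSO stock diluted in medium with gentamicin. Cells were plated 24 h before dosing, with time-zero plates fixed at drug addition, then exposed 48 h at 37 °C, 5% CO₂. Adherent cells were fixed with cold TCA (10% final) and suspension cells with 16% TCA. Staining used 0.4% SRB, solubilised in 10 mM Tris and read at 515 nm. GI₅₀ was taken from log concentration–% growth curves.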

[2] = test system: HT-29; experiment: Growth inhibition of human HT-29 cells after 48 hrs by sulforhodamine B assay; settings: HT-29, 48 h; in short: as §1
[3] = test system: HOP-62; experiment: Growth inhibition of human HOP62 cells after 48 hrs by sulforhodamine B assay; settings: HOP-62, 48 h; in short: as §1
[4] = Cytotoxicity against human breast cancer cells after 48 hrs by sulforhodamine B assay; settings: Cancer cell lines
In short: (§2)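 NCI five-dose screen: about 60 human tumour lines grouped into nine subpanels were plated and incubated 24 h before dosing. Compounds went in as DMSO stock and were diluted in medium to five final concentrations (0.01–100 µM). Exposure was 48 h continuous at 37 °C, 5% CO₂, followed by TCA fixation and SRB staining read at 515 nm. Per-line GI₅₀, TGI and LC₅₀ came from log concentration–% growth curves, averaged per subpanel as MG-MID.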

[5] = test system: SW-620; experiment: Growth inhibition of human SW620 cells after 48 hrs by sulforhodamine B assay; settings: SW-620, 48 h
In short: (§3)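 Adherent lines plated and held 24 h at 37 °C, 5% CO2, 100% humidity; time-zero plates TCA-fixed at drug addition. Drugs from DMSO stocks were made into five concentrations by 10-fold or half-log serial dilution and applied for 48 h continuous exposure. Cells were fixed with cold TCA (10% final) for 60 min at 4 °C, then stained with 0.4% SRB in 1% acetic acid for 10 min. Dye was solubilized in 10 mM Tris base and read at 515 nm. GI50 was taken from log concentration–growth curves.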

[6] = Cytotoxicity against human renal cancer cells after 48 hrs by sulforhodamine B assay; settings: Cancer cell lines; in short: as §2
[7] = Cytotoxicity against human ovarian cancer cells after 48 hrs by sulforhodamine B assay; settings: Cancer cell lines; in short: as §2
[8] = Cytotoxicity against human prostate cancer cells after 48 hrs by sulforhodamine B assay; settings: Cancer cell lines; in short: as §2
[9] = test system: IGROV-1; experiment: Growth inhibition of human IGROV1 cells after 48 hrs by sulforhodamine B assay; settings: IGROV-1, 48 h; in short: as §1
[10] = test system: MCF7; experiment: Growth inhibition of human MCF7 cells after 48 hrs by sulforhodamine B assay; settings: MCF7, 48 h; in short: as §1
[11] = test system: TK-10; experiment: Growth inhibition of human TK10 cells after 48 hrs by sulforhodamine B assay; settings: TK-10, 48 h; in short: as §3
[12] = test system: SK-OV-3; experiment: Growth inhibition of human SKOV3 cells after 48 hrs by sulforhodamine B assay; settings: SK-OV-3, 48 h; in short: as §3
[13] = test system: KM12; experiment: Growth inhibition of human KM12 cells after 48 hrs by sulforhodamine B assay; settings: KM12, 48 h; in short: as §1
[14] = test system: ACHN; experiment: Growth inhibition of human ACHN cells after 48 hrs by sulforhodamine B assay; in short: as §1
[15] = test system: NCI-H23; experiment: Growth inhibition of human NCI-H23 cells after 48 hrs by sulforhodamine B assay; settings: NCI-H23, 48 h; in short: as §1
[16] = test system: NCI-H460; experiment: Growth inhibition of human NCI-H460 cells after 48 hrs by sulforhodamine B assay; settings: NCI-H460, 48 h; in short: as §1
[17] = test system: SF-268; experiment: Growth inhibition of human SF268 cells after 48 hrs by sulforhodamine B assay; settings: SF-268, 48 h; in short: as §1
[18] = test system: HCT-116; experiment: Growth inhibition of human HCT116 cells after 48 hrs by sulforhodamine B assay; settings: HCT-116, 48 h; in short: as §1
[19] = test system: 786-0; experiment: Growth inhibition of human 786-0 cells after 48 hrs by sulforhodamine B assay; settings: 786-0, 48 h; in short: as §1
[20] = Cytotoxicity against human CNS cancer cells after 48 hrs by sulforhodamine B assay; settings: Cancer cell lines; in short: as §2
[21] = test system: T47D; experiment: Growth inhibition of human T47D cells after 48 hrs by sulforhodamine B assay; in short: as §3
[22] = test system: SK-MEL-5; experiment: Growth inhibition of human SK-MEL-5 cells after 48 hrs by sulforhodamine B assay; settings: SK-MEL-5, 48 h; in short: as §3
[23] = test system: NCI-H522; experiment: Growth inhibition of human NCI-H522 cells after 48 hrs by sulforhodamine B assay; settings: NCI-H522, 48 h; in short: as §1
[24] = test system: HCT-15; experiment: Growth inhibition of human HCT15 cells after 48 hrs by sulforhodamine B assay; settings: HCT-15, 48 h; in short: as §1
[25] = test system: OVCAR-8; experiment: Growth inhibition of human OVCAR8 cells after 48 hrs by sulforhodamine B assay; settings: OVCAR-8, 48 h; in short: as §1
[26] = test system: HOP-92; experiment: Growth inhibition of human HOP92 cells after 48 hrs by sulforhodamine B assay; settings: HOP-92, 48 h; in short: as §1
[27] = test system: MDA-MB-468; experiment: Growth inhibition of human MDA-MB-468 cells after 48 hrs by sulforhodamine B assay; settings: MDA-MB-468, 48 h; in short: as §1
[28] = test system: M14; experiment: Growth inhibition of human M14 cells after 48 hrs by sulforhodamine B assay; settings: M14, 48 h; in short: as §1
[29] = test system: SNB-75; experiment: Growth inhibition of human SNB75 cells after 48 hrs by sulforhodamine B assay; settings: SNB-75, 48 h; in short: as §3
[30] = test system: SF-539; experiment: Growth inhibition of human SF539 cells after 48 hrs by sulforhodamine B assay; settings: SF-539, 48 h; in short: as §3
[31] = Cytotoxicity against human lung cancer cells after 48 hrs by sulforhodamine B assay; settings: Cancer cell lines; in short: as §2
[32] = test system: HCC 2998; experiment: Growth inhibition of human HCC2998 cells after 48 hrs by sulforhodamine B assay; settings: HCC 2998, 48 h; in short: as §1
[33] = Growth inhibition of human Hs 578T cells after 48 hrs by sulforhodamine B assay; in short: as §1
[34] = test system: A498; experiment: Growth inhibition of human A498 cells after 48 hrs by sulforhodamine B assay; settings: A498, 48 h; in short: as §1
[35] = test system: UACC-62; experiment: Growth inhibition of human UACC62 cells after 48 hrs by sulforhodamine B assay; settings: UACC-62, 48 h; in short: as §3
[36] = test system: U-251; experiment: Growth inhibition of human U251 cells after 48 hrs by sulforhodamine B assay; settings: U-251, 48 h; in short: as §3
[37] = test system: UO-31; experiment: Growth inhibition of human UO31 cells after 48 hrs by sulforhodamine B assay; settings: UO-31, 48 h; in short: as §3
[38] = test system: BT-549; experiment: Growth inhibition of human BT549 cells after 48 hrs by sulforhodamine B assay; settings: BT-549, 48 h; in short: as §1
[39] = test system: CAKI-1; experiment: Growth inhibition of human Caki1 cells after 48 hrs by sulforhodamine B assay; settings: CAKI-1, 48 h; in short: as §1
[40] = test system: COLO 205; experiment: Growth inhibition of human COLO205 cells after 48 hrs by sulforhodamine B assay; settings: COLO 205, 48 h; in short: as §1
[41] = test system: RPMI-8226; experiment: Growth inhibition of human RPMI8226 cells after 48 hrs by sulforhodamine B assay; settings: RPMI-8226, 48 h; in short: as §1

Cc1cc(C)n(C(=O)c2nn(-c3ccc(Cl)cc3)cc2O)n1
GI50 [1]: 3.66 µM | GI50 [2]: 3.29 µM | GI50 [3]: 5.21 µM | GI50 [4]: 4.96 µM | GI50 [5]: 8.02 µM | GI50 [6]: 4.52 µM | TGI [6]: 71.3 µM | GI50 [7]: 5.27 µM | TGI [7]: 87.8 µM | GI50 [8]: 6.64 µM | GI50 [9]: 3.16 µM | GI50 [10]: 4.52 µM | GI50 [11]: 4.71 µM | GI50 [12]: 7.04 µM | GI50 [13]: 5.07 µM | GI50 [14]: 3.77 µM | GI50 [15]: 3.31 µM | GI50 [16]: 2.38 µM | GI50 [17]: 4.13 µM | GI50 [18]: 3.42 µM | GI50 [19]: 9.64 µM | GI50 [20]: 3.13 µM | TGI [20]: 69.2 µM | GI50 [21]: 3.66 µM | GI50 [22]: 6.76 µM | GI50 [23]: 7.37 µM | GI50 [24]: 3.53 µM | GI50 [25]: 5.96 µM | GI50 [26]: 4.52 µM | GI50 [27]: 8.9 µM | GI50 [28]: 4.69 µM | GI50 [29]: 3.52 µM | GI50 [30]: 3.05 µM | GI50 [31]: 4.69 µM | TGI [31]: 81.7 µM | GI50 [32]: 15.1 µM | GI50 [33]: 3.21 µM | GI50 [34]: 2.9 µM | GI50 [35]: 3.46 µM | GI50 [36]: 2.68 µM | GI50 [37]: 3.01 µM | GI50 [38]: 2.19 µM | GI50 [39]: 4.23 µM | GI50 [40]: 18.5 µM | GI50 [41]: 3.34 µM
